H9c2 protect: protects H9c2 cardiomyocytes from peroxide injury | H2O2 injury protection, ATPLite, 2 h | protection from H2O2 cell death, % at 20 µM | 0.63% of 360,000 active | AID 588492;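 active means compounds giving at least 50% protection of heart cells from peroxide-induced death in the single-dose screen, raw or plate-pattern-corrected value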;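 further: 0% = DMSO wells with peroxide and 100% = DMSO wells without peroxide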
hiPSC survival: increases survival of single human iPS cells | hiPSC single-cell survival, ATPlite luminescence; 100% = ROCK inhibitor wells, 0% = DMSO | survival enhancement, % at 20 µM | 0.044% of 360,000 active; in the data active means survival enhancement above about 18%;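 further: cells exposed to compounds for 16 hours before the ATP read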
MIN6 prolif: MIN6 beta-cell proliferation induction; MIN6 cells proliferation, ATPlite luminescence, 48 h; cells starved in 0.2% serum; 100% = growth in 10% serum; proliferation, % at 10 µM; 0.29% of 330,000 active;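 active means compounds whose signal lies at least 3.5 SD above the mean of all wells on their plate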;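 further: 0% = DMSO-treated cells in low-serum medium and 100% = 10% serum control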
UCH37 inh: inhibitors of human deubiquitinating enzyme UCH37; AID 588478; Q9Y5K5; inhibition, % (concentration not given with the values); purified proteasome/UCH37, Ub-AMC cleavage fluorescence; 0.33% of 330,000 active;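 active means mean inhibition over replicate wells above about 20%, limit read from the data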;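 further: 0% = compound-free wells with enzyme and 100% = wells lacking proteasome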
Target sequence (Q9Y5K5 whole entry, looked up): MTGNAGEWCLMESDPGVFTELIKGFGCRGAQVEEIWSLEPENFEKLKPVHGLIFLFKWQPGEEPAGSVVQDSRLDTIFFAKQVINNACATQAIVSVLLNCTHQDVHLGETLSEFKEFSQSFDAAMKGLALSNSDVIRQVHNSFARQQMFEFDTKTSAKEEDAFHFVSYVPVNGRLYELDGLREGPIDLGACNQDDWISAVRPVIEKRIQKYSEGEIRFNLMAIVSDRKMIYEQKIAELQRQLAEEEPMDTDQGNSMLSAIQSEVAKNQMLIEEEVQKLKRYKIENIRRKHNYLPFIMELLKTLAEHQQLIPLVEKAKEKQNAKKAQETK
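Material: Human UCH37 enzyme supplied as purified proteasome complex | Schedule: 30 min preincubation with enzyme, 25 min cleavage at room temperature | Detection: AMC fluorescence 355/460 nm | Measure: % inhibition of Ub-AMC cleavage fluorescence | Controls: Wells without proteasome as full block, compound-free enzyme plus substrate as uninhibited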
CRFR2-BP antag: antagonists of CRF-binding protein/CRF-R2 receptor complex. HEK293 CRF-R2/CRF-BP, CRF-induced calcium fluorescence. inhibition, % at 11.8 µM. 0.59% of 350,000 active. AID 588475;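 active means inhibition of the ligand-induced calcium signal above about 50% at the single tested concentration, limit read from the data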
CRFBP-R2 agonist: CRF-BP/CRF-R2 complex agonism; 0.46% of 350,000 active; HEK293 CRF-R2/CRF-BP, calcium dye fluorescence (FLIPR); percent of saturating CRF peptide response; activation, % at 13.2 µM;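 active means activation of at least 50%, plus an integration ratio under a set limit after plate pattern correction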;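 further: plate controls were neutral control wells without compound for no effect and CRF at EC100 for full effect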
An asterisk follows results filed as active. Rows were chosen to be rich in hits. Some 2.1% of all compounds tested hit in one or more screens of this group.

O=C(CON=Cc1ccccc1)N1c2ccccc2Oc2ccccc21 was read as UCH37 inh 1.
COc1ccc(NC(=S)NC(=NS(=O)(=O)c2ccc(C)cc2)c2ccccc2)cc1 was read as UCH37 inh 2.
`CCC(CC)C1=NN2C(=N)/C(=C\c3cc(C)n(-c4cccc(C)c4)c3C)C(=O)N=C2S1` gave H9c2 protect -14, hiPSC survival -1, MIN6 prolif -1, UCH37 inh -4, CRFR2-BP antag -64 and CRFBP-R2 agonist 87*.
For CCCN(CCC)C(=O)c1ccc2nc(-c3ccc(OC)c(OC)c3)c(-c3ccc(OC)c(OC)c3)nc2c1 the results were H9c2 protect 13, hiPSC survival 0, MIN6 prolif -5, UCH37 inh -19, CRFR2-BP antag -6 and CRFBP-R2 agonist -1.
For Cc1cc(C)c(S(=O)(=O)n2ccc3ccccc32)c(C)c1 the results were H9c2 protect -25, hiPSC survival -2, MIN6 prolif 0, UCH37 inh 1, CRFR2-BP antag 58* and CRFBP-R2 agonist -1.
CC(C)CNC(=O)c1cccc(NC(=O)COc2cccc([N+](=O)[O-])c2)c1 was read as H9c2 protect -12, hiPSC survival -1, MIN6 prolif -1, UCH37 inh 2, CRFR2-BP antag 4 and CRFBP-R2 agonist -2.
`COCCn1c(SCC(=O)c2ccc3c(c2)OCCO3)nnc1-c1ccco1` gave H9c2 protect 9, hiPSC survival 0, MIN6 prolif -1, UCH37 inh 4, CRFR2-BP antag 98* and CRFBP-R2 agonist 0.
`CCCCCCCC/C=C\CCCCCCCC(=O)NCCc1ccc(O)c(O)c1` gave H9c2 protect 67*, hiPSC survival -4, MIN6 prolif -8, UCH37 inh 0, CRFR2-BP antag -33 and CRFBP-R2 agonist 8.
COc1ccc(C(=O)O)cc1NC(=S)NC(=O)c1ccc(-c2ccc(Cl)cc2)o1 was read as H9c2 protect -1, hiPSC survival 1, MIN6 prolif -4, UCH37 inh 11, CRFR2-BP antag 86* and CRFBP-R2 agonist -2.
`Cc1ccc2oc(=O)c(/C=C(\O)C(C)(C)C)nc2c1` gave H9c2 protect 27, hiPSC survival -1, MIN6 prolif 0, UCH37 inh 1, CRFR2-BP antag 5 and CRFBP-R2 agonist 0.
`COc1ccc(C(C)=NNC(=O)CNC(=O)c2ccncc2)c(OC)c1` gave UCH37 inh 2.
`CCOC(=O)/C(C#N)=C\c1ccc(N2CCN(C/C=C/c3ccccc3)CC2)cc1` gave H9c2 protect -13, hiPSC survival 4, MIN6 prolif 0, UCH37 inh 1, CRFR2-BP antag -62 and CRFBP-R2 agonist 55*.
COC(=O)c1ccccc1-c1ccc(C(c2c(C)[nH][nH]c2=O)c2c(C)[nH][nH]c2=O)o1 was read as H9c2 protect -8, hiPSC survival -1, MIN6 prolif -2, UCH37 inh 4, CRFR2-BP antag 2 and CRFBP-R2 agonist -1.
Screening COc1ccc(CC(=O)NN=C(C)CC(=O)Nc2ccc(N(C)C)cc2)cc1OC returned UCH37 inh 3.
`CCn1nc(C(=O)NNC(=O)c2cc(Cl)ccc2OC)c2ccccc2c1=O` gave H9c2 protect 66*, hiPSC survival -1, MIN6 prolif 9, CRFR2-BP antag 2 and CRFBP-R2 agonist -1.
CC(C)(C)C=NNC(=O)CNC(=O)c1ccc2c(c1)OCCO2 was read as UCH37 inh -1.
`CS(=O)(=O)Nc1nc2n(n1)C(c1ccccc1)C=C(c1ccc(Br)cc1)N2` (stereo unspecified) gave H9c2 protect 8, hiPSC survival 5, MIN6 prolif -1, UCH37 inh -194, CRFR2-BP antag -116 and CRFBP-R2 agonist 139*.
`CCOc1ccc(NS(=O)(=O)c2ccc(C(=O)NCC3(N(C)C)CCCCC3)cc2)cc1` gave H9c2 protect -2, hiPSC survival 0, MIN6 prolif -4, UCH37 inh 2, CRFR2-BP antag -31 and CRFBP-R2 agonist 51*.
Screening Cc1ccc(C)c(C(=O)Nc2cc(C)nn2-c2nc(C)cc(C)n2)c1 returned H9c2 protect 50*, hiPSC survival 3, MIN6 prolif -3, UCH37 inh 3, CRFR2-BP antag -13 and CRFBP-R2 agonist -4.
Screening Cc1cccc([C@H]2[C@@H]3C=CCC[C@@H]3C(=O)N2Cc2ccccc2)c1 returned H9c2 protect 1, hiPSC survival -2, UCH37 inh 3, CRFR2-BP antag 3 and CRFBP-R2 agonist -4.
Screening O=C(Nc1ccc([N+](=O)[O-])cc1)c1ccccc1F returned H9c2 protect -2, hiPSC survival -2, MIN6 prolif 2, UCH37 inh 3, CRFR2-BP antag -12 and CRFBP-R2 agonist -3.
For CN(c1ccccc1)c1ccc(/C=C(\CCC(=O)O)c2nc3ccccc3s2)cc1[N+](=O)[O-] the results were H9c2 protect 0, hiPSC survival -1, MIN6 prolif -3, UCH37 inh 16, CRFR2-BP antag 52* and CRFBP-R2 agonist -2.
`O=S(=O)(N=S1CC=CCN1S(=O)(=O)c1ccccc1)c1ccccc1` (stereo unspecified) gave UCH37 inh 19.
`CCOC(=O)c1c(N)sc(C(=O)N2CCCC2)c1C` gave H9c2 protect 4, hiPSC survival 3, MIN6 prolif -1, UCH37 inh 1, CRFR2-BP antag 3 and CRFBP-R2 agonist -1.
Screening CC1=Nc2cc([N+](=O)[O-])ccc2NC(C)(C)C1 returned H9c2 protect 9, hiPSC survival 0, MIN6 prolif -3, UCH37 inh 7, CRFR2-BP antag -8 and CRFBP-R2 agonist 4.
Cn1c(-c2c(N)n(CCc3ccccc3)c3nc4ccccc4nc23)nc2ccccc21 was read as H9c2 protect -4, hiPSC survival -1, MIN6 prolif -5, UCH37 inh -103, CRFR2-BP antag -155 and CRFBP-R2 agonist 51*.
Screening COc1cc([N+](=O)[O-])cc(C=NNC(=O)C(C)Nc2cccc3ccccc23)c1O (stereo unspecified) returned UCH37 inh 1.
For CN1CCN(C(c2cccnc2)c2ccc3cccnc3c2O)CC1 (stereo unspecified) the results were H9c2 protect 62*, hiPSC survival -3, MIN6 prolif -6, UCH37 inh 1, CRFR2-BP antag -1 and CRFBP-R2 agonist -1.
For COCCOc1ccc(C(F)(F)F)cc1NC(=O)c1ccc(C(F)(F)F)cc1 the results were H9c2 protect 0, hiPSC survival 0, MIN6 prolif -4, UCH37 inh -10, CRFR2-BP antag -73 and CRFBP-R2 agonist 8.
CC(=NNC(=O)c1cccc([N+](=O)[O-])c1)c1cccc(NC(=O)C2CC2)c1 was read as UCH37 inh 4.
